Laboratory results as given in ChEMBL document CHEMBL1250451, “Mechanistic insights into a Ca2+-dependent family of alpha-mannosidases in a human gut symbiont” (Nat Chem Biol, 2010).

Key:
Type in all cases: protein assay
[1] = substrate: OC[C@H]1O[C@H](O[C@H]2[C@@H](O)[C@H](O)[C@@H](CO)O[C@@H]2O)[C@@H](O)[C@@H](O)[C@@H]1O; assay: (§1) Ratio of Kcat to Km for Bacteroides thetaiotaomicron GH92 alpha-mannosidase 2199 E537A mutant assessed as as mannose release after 16 hrs by HPLC relative to wild type enzyme
[2] = substrate: O=[N+]([O-])c1ccc(O[C@H]2O[C@H](CO)[C@@H](O)[C@H](O)[C@@H]2O)cc1; assay: as §1
[3] = substrate: OC[C@H]1O[C@H](O[C@H]2[C@@H](O)[C@H](O)[C@@H](CO)O[C@@H]2O)[C@@H](O)[C@@H](O)[C@@H]1O; assay: (§2) Activity of Bacteroides thetaiotaomicron GH92 alpha-mannosidase 2199 E537A mutant assessed as as mannose release after 16 hrs by HPLC relative to wild type enzyme
[4] = substrate: O=[N+]([O-])c1ccc(O[C@H]2O[C@H](CO)[C@@H](O)[C@H](O)[C@@H]2O)cc1; assay: as §2
[5] = substrate: OC[C@H]1O[C@H](O[C@H]2[C@@H](O)[C@H](O)[C@@H](CO)O[C@@H]2O)[C@@H](O)[C@@H](O)[C@@H]1O; assay: (§3) Activity of Bacteroides thetaiotaomicron GH92 alpha-mannosidase 2199 E537Q mutant assessed as as mannose release after 16 hrs by HPLC relative to wild type enzyme
[6] = substrate: O=[N+]([O-])c1ccc(O[C@H]2O[C@H](CO)[C@@H](O)[C@H](O)[C@@H]2O)cc1; assay: as §3
[7] = substrate: OC[C@H]1O[C@H](O[C@H]2[C@@H](O)[C@H](O)[C@@H](CO)O[C@@H]2O)[C@@H](O)[C@@H](O)[C@@H]1O; assay: (§4) Ratio of Kcat to Km for Bacteroides thetaiotaomicron GH92 alpha-mannosidase 2199 E537Q mutant assessed as as mannose release after 16 hrs by HPLC relative to wild type enzyme
[8] = substrate: O=[N+]([O-])c1ccc(O[C@H]2O[C@H](CO)[C@@H](O)[C@H](O)[C@@H]2O)cc1; assay: as §4
[9] = substrate: O=[N+]([O-])c1ccc(O[C@H]2O[C@H](CO)[C@@H](O)[C@H](O)[C@@H]2O)cc1; assay: (§5) Activity of Bacteroides thetaiotaomicron GH92 alpha-mannosidase GH92 alpha-mannosidase 4093 assessed as mannose release after 16 hrs by HPLC
Procedure, shortened: (§6)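 Yeast mannan or ovalbumin (mostly high-mannose N-glycans) at 1 mg ml−1 was incubated with recombinant IMAC-purified enzyme from E. coli. The methods give enzyme at 2 μM and the table footnote gives 1 μM. Buffer was 100 mM sodium HEPES pH 7.0 with 1 mg ml−1 BSA and 2 mM CaCl2. Aliquots were taken at 1 and 16 h and boiled 10 min. Mannose was measured by HPLC and scored by signal: >500 nC +++, 200–500 ++, <200 +.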

[10] = substrate: OC[C@H]1O[C@H](O[C@H]2[C@H](O)[C@H](O)[C@@H](O)O[C@@H]2CO)[C@@H](O)[C@@H](O)[C@@H]1O; assay: as §5; procedure, shortened: as §6
[11] = substrate: O=[N+]([O-])c1ccc(O[C@H]2O[C@H](CO)[C@@H](O)[C@H](O)[C@@H]2O)cc1; assay: (§7) Ratio of Kcat to Km for Bacteroides thetaiotaomicron GH92 alpha-mannosidase GH92 alpha-mannosidase 4093 assessed as mannose release after 16 hrs by HPLC
[12] = substrate: OC[C@H]1O[C@H](O[C@H]2[C@H](O)[C@H](O)[C@@H](O)O[C@@H]2CO)[C@@H](O)[C@@H](O)[C@@H]1O; assay: as §7

B1: Alpha-1,2-mannosidase (BT_2199) (Bacteroides thetaiotaomicron), Q8A5N9 E537A (protein)
chain: MVTRLFFLSICFPFLLTSCQQSKKTVEFVDYVNPLMGTESTFAFSHGNTYPAVAVPWGMNFWSPQTGENGSGWMYTYTDSLMRGFRQTHQPSPWINDYGTFSIMPLAGELKMSHKERLVPFSHQQEKATPYNYSVTFNNGLQTSLSATSRGAVFEVSFPEKEDQYVVVDAYNGGSSITIEPEKRLVKGATRYNNGGVPDNFANYFMMEFSHPVIEYGTYNGDTLLHHQTDVAADYTCAYLKFDVPAGEKLTIRTASSFISPEQAAINFNREVADADVQLISGKAREQWNNYLGRVEAEGGTDEQLRTFYSCLYRTLLFPREFYEFDSQGNPVYYSPYDGNVHDGYMYTDNGFWDTFRAVHPLFTLLYPEVSERVTQSIINAYNESGFMPEWASPGHRGCMIGNNSVSLLVDAWMKGIQTVDAEKALEAMIHQTQARHAEIASVGRDGFEYYDKLGYVPYPEVPEATAKTLEYAYADWCIARFAESLGKQDIADQYYQKAPNYRNLYYPEHGFMWTKDAKGNWRDRFDATEWGGPFTAGSSWHWTWSVFHDPEGLSELMGGHEPMIARLDSMFVAPNTYNYGTYGFVIHEIAEMVALNMGQYAHGNQPVQHAIYLYDYIGQPWKTQYHLRNVMDKLYNSGSKGYCGDEDNGQTSAWYVFSAMGFYPVCPGMPEYAIGSPLFKKVTLHLPEGKNFVVSAADNAADRPYIRKALLNGQEFTRNYLTHDELKQGGELNLSMDSVPNQQRGTQPADFPYSYSK
With B1 the kcat/Km [1] was 0.517 M⁻¹ s⁻¹, the kcat/Km [2] was 0.383 M⁻¹ s⁻¹ and the Km [3] was 874 µM. The kcat [3] was 0.00045 s⁻¹, the Km [4] was “Not Active” and the kcat [4] was “Not Active”.

B2: Alpha-1,2-mannosidase (BT_2199) (Bacteroides thetaiotaomicron), Q8A5N9 E537Q (protein)
chain: MVTRLFFLSICFPFLLTSCQQSKKTVEFVDYVNPLMGTESTFAFSHGNTYPAVAVPWGMNFWSPQTGENGSGWMYTYTDSLMRGFRQTHQPSPWINDYGTFSIMPLAGELKMSHKERLVPFSHQQEKATPYNYSVTFNNGLQTSLSATSRGAVFEVSFPEKEDQYVVVDAYNGGSSITIEPEKRLVKGATRYNNGGVPDNFANYFMMEFSHPVIEYGTYNGDTLLHHQTDVAADYTCAYLKFDVPAGEKLTIRTASSFISPEQAAINFNREVADADVQLISGKAREQWNNYLGRVEAEGGTDEQLRTFYSCLYRTLLFPREFYEFDSQGNPVYYSPYDGNVHDGYMYTDNGFWDTFRAVHPLFTLLYPEVSERVTQSIINAYNESGFMPEWASPGHRGCMIGNNSVSLLVDAWMKGIQTVDAEKALEAMIHQTQARHAEIASVGRDGFEYYDKLGYVPYPEVPEATAKTLEYAYADWCIARFAESLGKQDIADQYYQKAPNYRNLYYPEHGFMWTKDAKGNWRDRFDATEWGGPFTQGSSWHWTWSVFHDPEGLSELMGGHEPMIARLDSMFVAPNTYNYGTYGFVIHEIAEMVALNMGQYAHGNQPVQHAIYLYDYIGQPWKTQYHLRNVMDKLYNSGSKGYCGDEDNGQTSAWYVFSAMGFYPVCPGMPEYAIGSPLFKKVTLHLPEGKNFVVSAADNAADRPYIRKALLNGQEFTRNYLTHDELKQGGELNLSMDSVPNQQRGTQPADFPYSYSK
B2 gave a Km [5] of 571 µM, a kcat [5] of 0.000433 s⁻¹ and a Km [6] of 3100 µM. The kcat [6] was 0.06 s⁻¹, the kcat/Km [7] was 0.767 M⁻¹ s⁻¹ and the kcat/Km [8] was 19.5 M⁻¹ s⁻¹.

B3: Alpha-1,2-mannosidase family protein (BT_4093) (Bacteroides thetaiotaomicron), Q8A0C8 (protein)
chain: MKHKFLFILLFSLVLEGMVTTQAVAGDYVHQVNTLIGTKGTGLTSGYLYPGATYPYGMVQFTPSYFSKRSGFVINQLSGGGCEHMGNFPTFPVKGKLKMSPDNILNYRINVSEEKGHAGYYEAMVQEDIKAKLTVTERTGMASYEYPADQQYGTIIIGGGISATPIEQAAIVITAPNKCEGYAEGGNFCGLRTPYKVYFVAEFDTDAFETGTWKREELMPNTTFAEGEYSGVYFTFDVNKKKNIQYKIGVSYVSVENARENLKAENAEWDFQKIQNQAEAKWNHYLGMIEVEGTNPDRTTQFYTHLYRSFIHPNVCSDVNGEYMGADFRVHKSRSKHYTSFSNWDTYRTQIQLLSMLDPEVASDIVISHQLFAEQSGGSFPRWVMANIETGVMQGDPTPILIANAYAFGARNYDPKPIFKIMRKGAEEPGSKSQDVETRPGLKQYLDKGYYNASIQLEYTSADFAIGQFALHAVGDEFASWRYFHFARSWKNLYNSDTGWLQSRNPDGSWKSLGEDFRESTYKNYFWMVPYDIAGLVEIIGGKEKAEKRLDEFFTRLDAGYNDAWFASGNEPSFHIPWIYNWIGRPYKTQEIINRVLNEQYSSKIDGLPGNDDLGTMGAWYVFACIGLYPEIPGVGGFTVNTPIFSSVKVHLKKGDIVIKGGSEKDIYIKSMKLNGKSYESTWIDWDQLNSGATIEYRTSGKPDMKWGAKVVPPSFP
B3 was tested, and the Km [9] was 1300 µM, the kcat [9] was 0.0112 s⁻¹ and the Km [10] was 35000 µM. It also gave a kcat [10] of 1.33 s⁻¹, a kcat/Km [11] of 9.08 M⁻¹ s⁻¹ and a kcat/Km [12] of 38.3 M⁻¹ s⁻¹.
